Assay results from ChEMBL document CHEMBL1124558, “Differential effects of a series of hydroxamic acid derivatives on 5-lipoxygenase and cyclooxygenase from neutrophils and 12-lipoxygenase from platelets and their in vivo effects on inflammation and anaphylaxis” (J Med Chem, 1989).
pIC50, pKi: −log10 of the molar value. One block for each compound: values may come before it.

Assays:
Mus musculus [1] = assay: In vivo inhibition of mouse ear inflammation; assay type: functional; parameters: concentration or dose not given beside the values
Outline: (§1)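 Compound or ethanol vehicle applied topically to one ear of male DBA/2J mice 60 min before arachidonic acid (2 mg/ear). […] Groups of 5 mice.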

[2] = target: T1, Cyclooxygenase (Rattus norvegicus) (UniProt P35355+Q63921); assay: In vitro inhibitory activity against rat polymorphonuclear leukocyte Prostaglandin G/H synthase at 10 uM; assay type: protein assay
Outline: (§2)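 Homogenate of glycogen-elicited rat peritoneal PMNs in 0.1 M Tris-HCl pH 8.2 with 10 μM NDGA, preincubated 5 min at 37 °C with compound (≤0.1% DMSO). [14C]arachidonic acid (8 μM) added with 4 mM glutathione and epinephrine; 10 min reaction. TxB2 and PGF2α separated by TLC and counted.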

[3] = tested on: 5-lipoxygenase (Cavia porcellus); assay: In vitro inhibitory activity against polymorphonuclear leukocyte 5-lipoxygenase using guinea pig supernatant at 10 uM
[4] = target: T1, Cyclooxygenase (Rattus norvegicus); assay: In vitro inhibitory activity against rat polymorphonuclear leukocyte Prostaglandin G/H synthase at 30 uM; assay type: protein assay; outline: as §2
[5] = target: T2, Arachidonate 12-lipoxygenase (Rattus norvegicus) (UniProt Q02759); assay: In vitro inhibitory activity against rat platelet 12-lipoxygenase at 10 uM
T2 sequence (whole entry): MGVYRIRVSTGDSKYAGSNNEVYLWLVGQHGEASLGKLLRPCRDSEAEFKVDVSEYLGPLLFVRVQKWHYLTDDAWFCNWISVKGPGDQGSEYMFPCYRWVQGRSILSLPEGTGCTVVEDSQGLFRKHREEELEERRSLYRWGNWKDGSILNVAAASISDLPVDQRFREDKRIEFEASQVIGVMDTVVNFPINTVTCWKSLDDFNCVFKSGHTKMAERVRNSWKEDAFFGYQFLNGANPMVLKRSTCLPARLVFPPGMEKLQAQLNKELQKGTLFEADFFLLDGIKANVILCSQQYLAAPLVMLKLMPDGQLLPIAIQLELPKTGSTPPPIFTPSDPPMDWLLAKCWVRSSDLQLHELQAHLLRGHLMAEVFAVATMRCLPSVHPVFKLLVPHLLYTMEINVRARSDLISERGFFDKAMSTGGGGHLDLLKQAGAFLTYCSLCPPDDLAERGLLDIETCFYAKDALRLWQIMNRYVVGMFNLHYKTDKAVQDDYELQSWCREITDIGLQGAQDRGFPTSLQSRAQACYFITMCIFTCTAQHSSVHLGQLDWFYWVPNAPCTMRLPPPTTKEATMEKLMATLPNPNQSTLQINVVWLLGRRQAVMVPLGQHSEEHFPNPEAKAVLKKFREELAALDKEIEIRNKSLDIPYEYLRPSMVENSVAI
Outline: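 Cell-free cytosolic 12-lipoxygenase from Sprague-Dawley rat platelets (0.4 mg/mL), preincubated 5 min at 30 °C with compound in DMSO (≤0.1% final), 25 mM Tris pH 7.4, 1 μM indomethacin, 100 μM glutathione; reaction started with 6 μM [14C]arachidonic acid and quenched with citric acid/NDGA after 3 min. 12-HETE isolated by TLC and counted by scintillation; % inhibition, duplicate.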

[6] = target: T3, Polyunsaturated fatty acid 5-lipoxygenase (Homo sapiens) (UniProt P09917); assay: In vitro inhibitory activity against polymorphonuclear leukocyte 5-lipoxygenase in human cell at 10 uM
T3 sequence (whole entry): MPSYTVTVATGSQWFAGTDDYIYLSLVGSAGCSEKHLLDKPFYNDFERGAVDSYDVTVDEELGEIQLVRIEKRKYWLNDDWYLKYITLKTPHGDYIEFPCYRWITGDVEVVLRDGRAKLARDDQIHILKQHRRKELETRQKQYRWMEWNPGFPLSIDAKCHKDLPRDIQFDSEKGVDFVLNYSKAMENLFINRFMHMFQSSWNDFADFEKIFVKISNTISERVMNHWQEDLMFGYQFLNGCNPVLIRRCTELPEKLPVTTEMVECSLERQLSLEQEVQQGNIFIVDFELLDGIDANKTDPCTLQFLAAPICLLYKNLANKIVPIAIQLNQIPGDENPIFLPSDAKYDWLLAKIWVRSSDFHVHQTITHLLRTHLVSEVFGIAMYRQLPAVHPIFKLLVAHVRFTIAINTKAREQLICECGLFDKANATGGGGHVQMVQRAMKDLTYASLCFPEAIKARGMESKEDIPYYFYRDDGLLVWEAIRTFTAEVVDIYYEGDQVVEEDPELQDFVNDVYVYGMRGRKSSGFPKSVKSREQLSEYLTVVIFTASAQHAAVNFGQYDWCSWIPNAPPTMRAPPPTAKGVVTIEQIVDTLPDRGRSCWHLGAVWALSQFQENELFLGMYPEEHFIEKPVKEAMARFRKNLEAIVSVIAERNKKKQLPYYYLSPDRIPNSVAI
Outline: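 Human PMNs from venous blood of a healthy volunteer (EDTA) were purified by dextran sedimentation, a Percoll gradient and NH4Cl red-cell lysis (>90% pure). They were held in Ca/Mg PBS with 1 mg/mL glucose and 1 μM indomethacin, then challenged with A23187 (0.8 μM) and [14C]arachidonic acid (4 μM) for 3 min. 5-HETE was measured by TLC and scintillation counting.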

[7] = target: T3, Polyunsaturated fatty acid 5-lipoxygenase (Homo sapiens); assay: In vitro inhibitory activity against polymorphonuclear leukocyte 5-lipoxygenase in human cell at 1 uM
Outline: (§3)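 PMNs from venous blood of healthy volunteers, isolated by dextran sedimentation and Percoll gradient (>90% pure) and held in Ca/Mg PBS with 1 mg/mL glucose and 1 μM indomethacin. Challenged with calcium ionophore and [14C]arachidonic acid for 3 min. 5-HETE measured by TLC and scintillation counting; IC50 read graphically.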

[8] = target: T4, Polyunsaturated fatty acid 5-lipoxygenase (Rattus norvegicus) (UniProt P12527); assay: In vitro inhibitory activity against polymorphonuclear leukocyte 5-lipoxygenase in rat cell at 3 uM
T4 sequence (whole entry): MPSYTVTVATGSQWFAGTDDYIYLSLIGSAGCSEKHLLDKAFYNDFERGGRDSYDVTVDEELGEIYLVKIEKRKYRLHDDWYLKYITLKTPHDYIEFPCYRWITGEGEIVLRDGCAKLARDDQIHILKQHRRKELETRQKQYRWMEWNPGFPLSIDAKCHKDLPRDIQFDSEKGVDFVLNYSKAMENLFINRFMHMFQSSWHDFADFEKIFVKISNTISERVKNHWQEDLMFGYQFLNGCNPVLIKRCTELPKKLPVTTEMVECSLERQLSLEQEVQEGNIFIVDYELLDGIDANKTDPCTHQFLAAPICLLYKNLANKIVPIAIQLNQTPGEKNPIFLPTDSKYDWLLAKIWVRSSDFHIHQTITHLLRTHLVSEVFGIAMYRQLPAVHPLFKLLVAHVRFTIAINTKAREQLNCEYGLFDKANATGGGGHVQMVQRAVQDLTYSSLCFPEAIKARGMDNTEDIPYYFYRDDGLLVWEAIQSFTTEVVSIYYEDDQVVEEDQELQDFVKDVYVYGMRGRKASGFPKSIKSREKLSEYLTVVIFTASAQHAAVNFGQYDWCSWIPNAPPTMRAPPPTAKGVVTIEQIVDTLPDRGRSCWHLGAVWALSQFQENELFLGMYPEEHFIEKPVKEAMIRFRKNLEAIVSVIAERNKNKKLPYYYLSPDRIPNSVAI
Outline: (§4)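 Intact glycogen-elicited peritoneal PMNs pooled from 4–5 Sprague-Dawley rats (250 g), preincubated 5 min at 30 °C with compound in DMSO (≤0.1% final) plus 1 μM indomethacin. Challenge with [14C]arachidonic acid (4 μM) and A23187 (0.8 μM) for 3 min. Extraction, TLC, 5-HETE by scintillation counting.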

Cavia porcellus [9] = assay: In vivo inhibitory activity against guinea pig systemic anaphylaxis when administered a compound dose (200 mg/kg) perorally; assay type: functional; conditions: po
Outline: (§5)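 Male Hartley guinea pigs sensitised ip with ovalbumin (2.7 mg/kg) plus LPS adjuvant, then challenged 2 weeks later with 1% ovalbumin aerosol for 30 s. Pretreated with pyrilamine, indomethacin and propranolol 20 min before challenge. Compound given in PEG 400 1 h before challenge.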

Cyclooxygenase = target: T5, Cyclooxygenase (Rattus norvegicus, UniProt P35355+Q63921); assay: (§6) In vitro inhibitory activity against rat polymorphonuclear leukocyte Prostaglandin G/H synthase; assay type: functional
T5 sequence (P35355 whole entry): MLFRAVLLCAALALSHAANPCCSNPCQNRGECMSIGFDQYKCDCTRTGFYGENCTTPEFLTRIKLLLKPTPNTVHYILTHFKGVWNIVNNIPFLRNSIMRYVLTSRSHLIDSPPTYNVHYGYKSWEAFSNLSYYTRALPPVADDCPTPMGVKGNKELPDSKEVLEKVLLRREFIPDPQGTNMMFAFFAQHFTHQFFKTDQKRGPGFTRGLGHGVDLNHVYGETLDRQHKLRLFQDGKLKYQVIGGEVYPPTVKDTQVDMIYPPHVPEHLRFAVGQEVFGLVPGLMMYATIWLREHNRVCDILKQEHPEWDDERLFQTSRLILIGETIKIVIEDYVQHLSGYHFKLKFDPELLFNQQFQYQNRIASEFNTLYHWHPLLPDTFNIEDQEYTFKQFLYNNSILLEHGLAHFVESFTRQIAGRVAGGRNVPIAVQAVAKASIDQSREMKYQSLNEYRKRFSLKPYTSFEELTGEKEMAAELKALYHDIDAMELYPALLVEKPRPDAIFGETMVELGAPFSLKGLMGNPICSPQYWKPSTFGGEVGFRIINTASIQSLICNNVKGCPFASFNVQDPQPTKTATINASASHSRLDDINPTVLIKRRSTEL
T5 sequence (Q63921 whole entry): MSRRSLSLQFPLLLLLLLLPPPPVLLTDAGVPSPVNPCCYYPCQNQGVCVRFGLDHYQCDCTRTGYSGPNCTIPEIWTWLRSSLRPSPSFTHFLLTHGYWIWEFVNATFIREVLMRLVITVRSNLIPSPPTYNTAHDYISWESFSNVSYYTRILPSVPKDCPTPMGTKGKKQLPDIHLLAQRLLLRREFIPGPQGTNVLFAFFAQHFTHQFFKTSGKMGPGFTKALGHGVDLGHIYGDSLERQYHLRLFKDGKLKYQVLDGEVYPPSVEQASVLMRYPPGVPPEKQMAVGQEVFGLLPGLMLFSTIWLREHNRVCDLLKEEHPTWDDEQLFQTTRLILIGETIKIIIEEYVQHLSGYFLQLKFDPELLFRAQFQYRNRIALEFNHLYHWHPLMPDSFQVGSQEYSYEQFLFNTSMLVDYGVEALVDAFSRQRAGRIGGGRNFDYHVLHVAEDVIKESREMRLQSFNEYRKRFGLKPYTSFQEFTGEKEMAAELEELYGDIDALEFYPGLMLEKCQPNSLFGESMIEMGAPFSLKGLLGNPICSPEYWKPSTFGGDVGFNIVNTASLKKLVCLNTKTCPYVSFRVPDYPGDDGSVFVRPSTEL
Outline: (§7)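 Glycogen-elicited peritoneal PMNs from Sprague-Dawley rats were homogenized at 0 °C in 0.1 M Tris-HCl pH 8.2 with 10 μM NDGA. Compound (DMSO ≤0.1%) was preincubated 5 min at 37 °C, then 8 μM [14C]arachidonic acid with 4 mM glutathione and epinephrine was added for 10 min. TxB2 and PGF2α were measured by TLC and scintillation counting.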

[10] = target: T6, Polyunsaturated fatty acid 5-lipoxygenase (Homo sapiens, UniProt P09917); assay: In vitro inhibition of polymorphonuclear leukocyte derived human 5-lipoxygenase; outline: as §3
T6 sequence (P09917 whole entry): T3 sequence (whole entry)

[11] = target: T7, Polyunsaturated fatty acid 5-lipoxygenase (Rattus norvegicus, UniProt P12527); assay: In vitro inhibition of rat polymorphonuclear leukocyte 5-lipoxygenase; outline: as §4
T7 sequence (P12527 whole entry): T4 sequence (whole entry)

Mus musculus [12] = assay: In vivo inhibitory activity against mouse ear inflammation when administered a compound dose (1 mg/ear); assay type: functional; outline: as §1
[13] = target: T8, Cysteinyl leukotriene receptor 1 (Cavia porcellus, UniProt Q2NNR5); assay: Activity to bind against [3H]LTD4 radioligand in guinea pig
T8 sequence (Q2NNR5 whole entry): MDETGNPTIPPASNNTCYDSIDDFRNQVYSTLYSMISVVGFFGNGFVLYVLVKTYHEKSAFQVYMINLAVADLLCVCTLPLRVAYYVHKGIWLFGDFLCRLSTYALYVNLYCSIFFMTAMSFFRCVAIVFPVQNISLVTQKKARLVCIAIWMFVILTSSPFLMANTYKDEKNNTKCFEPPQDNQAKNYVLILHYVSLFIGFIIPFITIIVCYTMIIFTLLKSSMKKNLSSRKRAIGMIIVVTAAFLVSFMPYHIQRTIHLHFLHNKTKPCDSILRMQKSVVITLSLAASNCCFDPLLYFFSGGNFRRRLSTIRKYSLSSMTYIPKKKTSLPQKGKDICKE

Cavia porcellus [14] = assay: In vivo inhibitory activity against guinea pig systemic anaphylaxis when administered a compound dose (60 mg/kg) perorally; assay type: functional; conditions: po; outline: as §5
[15] = target: T1, Cyclooxygenase (Rattus norvegicus); assay: as §6; assay type: protein assay; conditions: concentration not given here; outline: as §7

Structure (SMILES): O=C(CCCc1ccccc1)NO [PHENYLBUTYRYLHYDROXAMIC ACID]
inhibition [7]: -8% | inhibition [8]: 11% | Inhibition (Mus musculus [1]): 28% | inhibition in vivo at 200 mg/kg (Cavia porcellus [9]): 11%

Structure (SMILES): CN(O)C(=O)Cc1ccc(OCc2ccc3ccccc3n2)cc1
Inhibition (Mus musculus [12]): 48% | pKi [13]: 6.00 | inhibition in vivo at 60 mg/kg (Cavia porcellus [14]): 94% | pIC50 [10]: 6.00 | inhibition [15]: < 10% | pIC50 [11]: 6.46

Second part, led by results:

inhibition [2]: 38%
Structure (SMILES): CC(c1ccccc1)N(O)C(=O)Cc1ccc(OCc2ccccc2)cc1 (stereo unspecified)
Inhibition (Mus musculus [1]): 47%

inhibition [3]: < 10% | inhibition [4]: 24% | inhibition [5]: < 10% | inhibition [6]: 22%
Structure (SMILES): O=C(Cc1ccc(OCc2ccccc2)cc1)N(Cc1ccccc1)OCc1ccccc1

IC50 (Cyclooxygenase): 30 µM | pIC50 [10]: 6.80 | pIC50 [11]: 7.00
Structure (SMILES): CCCN(O)C(=O)Cc1ccc(OCc2ccccc2)cc1
Inhibition (Mus musculus [1]): 82% | inhibition in vivo at 200 mg/kg (Cavia porcellus [9]): 0%
